{"source": "ChEMBL document CHEMBL1250478", "about": "(J Med Chem, 2010)", "key": {"Plasmodium falciparum [1]": {"system": "Plasmodium falciparum", "assay": "Antiplasmodial activity against chloroquine-sensitive Plasmodium falciparum D6 early trophozoites infected in NMRI mice (Mus musculus) RBC assessed as inhibition of hemozoin formation at 50 nM after 24 hrs by microscopic analysis", "format": "functional, organism-based", "summary_of_the_method": "(§1)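 Ring-stage D6 parasites synchronized with 5% sorbitol, suspended at 1% hematocrit and drug added from 1 mM stock. Incubated 24 h at 37 °C under 5% O2/5% CO2/90% N2 alongside a no-drug control. Giemsa-stained smears were used for parasitemia and for microscopic examination of hemozoin and parasite morphology.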"}, "Plasmodium berghei [2]": {"system": "Plasmodium berghei", "assay": "Antiplasmodial activity against Plasmodium berghei infected in NMRI mice (Mus musculus) assessed as parasitaemia level at 46 mg/kg, perorally administered as 4 consecutive doses measured after 4 days post last dose relative to control", "format": "functional", "details": "route oral"}, "Plasmodium berghei [3]": {"system": "Plasmodium berghei", "assay": "Antiplasmodial activity against Plasmodium berghei infected in NMRI mice (Mus musculus) assessed as survival rate at 30 mg/kg, perorally administered as single dose", "format": "functional", "details": "route oral", "summary_of_the_method": "(§2)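 P. berghei blood diluted in saline to 10^8 parasitized erythrocytes/mL; 0.2 mL given i.v. to groups of 3 female NMRI mice (controls 5). Compounds dosed at 10 ml/kg either once on day 1 (oral gavage or subcutaneous) or orally at 4, 24, 48, 72 h post-infection. Parasitemia read by FACS on 100,000 RBCs from tail blood on day 3 (single dose) or day 4 (quadruple dose). Activity = % reduction versus control mean. Survival monitored to 30 days.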"}, "Plasmodium berghei [4]": {"system": "Plasmodium berghei", "assay": "Antiplasmodial activity against Plasmodium berghei infected in NMRI mice (Mus musculus) assessed as survival rate at 30 mg/kg, perorally administered as 4 consecutive doses measured post last dose", "format": "functional", "details": "route oral", "summary_of_the_method": "as §2"}, "Plasmodium falciparum [5]": {"system": "Plasmodium falciparum", "assay": "Antiplasmodial activity against synchronized chloroquine-resistant Plasmodium falciparum Dd2 infected in NMRI mice (Mus musculus) RBC assessed as inhibition of hemozoin formation at 100 nM after 24 hrs by colorimetric analysis", "format": "functional, organism-based", "summary_of_the_method": "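Sorbitol-synchronized D6 and Dd2 cultures at 1% hematocrit were drug-treated for 24 h at 37 °C. Parasites were freed by freeze-thaw and saponin/Triton lysis buffer (37 °C, 30 min). Hemozoin was pelleted at 215,000 g, washed with acetone and PBS, then dissolved in 0.2 N NaOH. Heme was quantified by A400 (ε 91,000 cm-1M-1) per parasitized erythrocyte. Baseline was taken from 0 h culture.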"}, "Plasmodium berghei [6]": {"system": "Plasmodium berghei", "assay": "Antiplasmodial activity against Plasmodium berghei infected in NMRI mice (Mus musculus) assessed as parasitaemia level at 30 mg/kg, subcutaneously after 3 days relative to control", "format": "functional", "details": "route subcutaneous", "summary_of_the_method": "as §2"}, "Plasmodium berghei [7]": {"system": "Plasmodium berghei", "assay": "Antiplasmodial activity against Plasmodium berghei infected in NMRI mice (Mus musculus) assessed as survival rate at 30 mg/kg, subcutaneously administered as single dose", "format": "functional", "details": "route subcutaneous", "summary_of_the_method": "as §2"}, "Plasmodium falciparum [8]": {"system": "Plasmodium falciparum", "assay": "Antiplasmodial activity against chloroquine-resistant Plasmodium falciparum Dd2 early trophozoites infected in NMRI mice (Mus musculus) RBC assessed as inhibition of hemozoin formation at 50 nM after 24 hrs by microscopic analysis", "format": "functional, organism-based", "summary_of_the_method": "(§3)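 D6 and Dd2 cultures synchronized to ring stage with 5% sorbitol, suspended at 1% hematocrit and exposed to drug (from 1 mM stock) for 24 h at 37 °C under 5% O2/5% CO2/90% N2. Giemsa-stained smears examined by microscopy for hemozoin, parasitemia and parasite morphology.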"}, "Plasmodium berghei [9]": {"system": "Plasmodium berghei", "assay": "Antiplasmodial activity against Plasmodium berghei infected in NMRI mice (Mus musculus) assessed as parasitaemia level at 30 mg/kg, perorally administered as 4 consecutive doses measured after 3 days post last dose relative to control", "format": "functional", "details": "route oral", "summary_of_the_method": "as §2"}, "Plasmodium falciparum [10]": {"system": "Plasmodium falciparum", "assay": "Antiplasmodial activity against synchronized chloroquine-sensitive Plasmodium falciparum D6 infected in NMRI mice (Mus musculus) RBC assessed as inhibition of hemozoin formation at 10 nM after 24 hrs by colorimetric analysis", "format": "functional, organism-based", "summary_of_the_method": "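D6 cultures synchronized with sorbitol, held at 1% hematocrit, drug-treated 24 h at 37 °C. Parasites freeze-thawed, then lysed 30 min at 37 °C in saponin/Triton X-100 buffer. Hemozoin pelleted at 215,000 g, washed with acetone and PBS, dissolved 2 h in 0.2 N NaOH. Heme read at A400 (ε 91,000 cm-1M-1) and expressed per parasitized erythrocyte. A 0 h culture gave the baseline.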"}, "Plasmodium falciparum [11]": {"system": "Plasmodium falciparum", "assay": "Antiplasmodial activity against chloroquine-resistant Plasmodium falciparum Dd2 early trophozoites infected in NMRI mice (Mus musculus) RBC assessed as inhibition of hemozoin formation at 10 nM after 24 hrs by microscopic analysis", "format": "functional, organism-based", "summary_of_the_method": "as §3"}, "Plasmodium berghei [12]": {"system": "Plasmodium berghei", "assay": "Antiplasmodial activity against Plasmodium berghei infected in NMRI mice (Mus musculus) assessed as parasitaemia level at 30 mg/kg, perorally administered as single dose measured after 3 days relative to control", "format": "functional", "details": "route oral", "summary_of_the_method": "as §2"}, "Plasmodium falciparum [13]": {"system": "Plasmodium falciparum", "assay": "Inhibition of hemozoin formation in early trophozoites of chloroquine-sensitive Plasmodium falciparum D6 infected in RBC assessed as enlarged digestive vacuole at 100 nM after 24 hrs by microscopic analysis", "format": "functional, organism-based", "summary_of_the_method": "as §1"}, "Mus musculus": {"system": "Mus musculus", "assay": "Toxicity in NMRI mouse at 30 mg/kg, po administered as single dose", "format": "organism-based", "set-up": "dose 30 mg/kg, route oral", "details": "in vivo"}, "Plasmodium falciparum [14]": {"system": "Plasmodium falciparum", "assay": "Antiplasmodial activity against chloroquine-sensitive Plasmodium falciparum D6 early trophozoites infected in NMRI mice (Mus musculus) RBC assessed as inhibition of hemozoin formation at 10 nM after 24 hrs by microscopic analysis", "format": "functional, organism-based", "summary_of_the_method": "as §1"}, "Plasmodium berghei [15]": {"system": "Plasmodium berghei", "assay": "Antiplasmodial activity against Plasmodium berghei infected in NMRI mice (Mus musculus) assessed as survival rate at 46 mg/kg, perorally administered as 4 consecutive doses measured post last dose", "format": "functional", "details": "route oral", "summary_of_the_method": "as §2"}}, "note": "Active and inactive are the calls of the source. The calls are words filed in the database; no cut-off is given here."}
{"smiles": "Clc1ccc2c(NCCCN3CCC(NC(c4ccccn4)c4ccccn4)CC3)ccnc2c1", "note": "[DM-1157]", "values": [{"measurement": "inhibition", "setting": "Plasmodium falciparum [1]", "value": "Active"}, {"measurement": "Activity", "setting": "Plasmodium berghei [2]", "value": ">99.9", "unit": "%"}, {"measurement": "Survival", "setting": "Plasmodium berghei [3]", "value": 7, "unit": "days"}, {"measurement": "Survival", "setting": "Plasmodium berghei [4]", "value": 27, "unit": "days"}, {"measurement": "inhibition", "setting": "Plasmodium falciparum [5]", "value": "Active"}, {"measurement": "Activity", "setting": "Plasmodium berghei [6]", "value": 99.3, "unit": "%"}, {"measurement": "Survival", "setting": "Plasmodium berghei [7]", "value": 9, "unit": "days"}, {"measurement": "inhibition", "setting": "Plasmodium falciparum [8]", "value": "Active"}, {"measurement": "Activity", "setting": "Plasmodium berghei [9]", "value": ">99.9", "unit": "%"}, {"measurement": "inhibition", "setting": "Plasmodium falciparum [10]", "value": "Active"}, {"measurement": "inhibition", "setting": "Plasmodium falciparum [11]", "value": "Active"}, {"measurement": "Activity", "setting": "Plasmodium berghei [12]", "value": 94, "unit": "%"}, {"measurement": "inhibition", "setting": "Plasmodium falciparum [13]", "value": "Active"}, {"measurement": "Activity", "setting": "Mus musculus", "value": "Non-toxic"}, {"measurement": "inhibition", "setting": "Plasmodium falciparum [14]", "value": "Active"}, {"measurement": "Survival", "setting": "Plasmodium berghei [15]", "value": 30, "unit": "days"}]}
